Experimental data: ChEMBL document CHEMBL1124249 (J Med Chem, 1988)

Legend:
[1] = Ratio of IC50 for MVD to GPI; format: functional
Cavia porcellus = organism: Cavia porcellus; assay: Inhibitory potency evaluated against electrically evoked contractions of guinea pig ileum; format: functional, organism-based
Method in brief: (§1)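 Electrically stimulated twitch of isolated guinea pig ileum (μ assay). IC50 is the concentration giving half-maximal twitch inhibition, taken from six to eight computed log dose-response curves with six concentrations each. [Met]enkephalin IC50 was run on the same preparation. Each IC50 was corrected by the ratio of the mean of all [Met]enkephalin IC50s to that assay's [Met]enkephalin IC50.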

Mu-type opioid receptor = Mu-type opioid receptor (Rattus norvegicus, UniProt P33535); assay: Inhibition of [3H]DAGO binding to rat brain membrane Opioid receptor mu 1
Sequence of Mu-type opioid receptor (P33535 whole entry): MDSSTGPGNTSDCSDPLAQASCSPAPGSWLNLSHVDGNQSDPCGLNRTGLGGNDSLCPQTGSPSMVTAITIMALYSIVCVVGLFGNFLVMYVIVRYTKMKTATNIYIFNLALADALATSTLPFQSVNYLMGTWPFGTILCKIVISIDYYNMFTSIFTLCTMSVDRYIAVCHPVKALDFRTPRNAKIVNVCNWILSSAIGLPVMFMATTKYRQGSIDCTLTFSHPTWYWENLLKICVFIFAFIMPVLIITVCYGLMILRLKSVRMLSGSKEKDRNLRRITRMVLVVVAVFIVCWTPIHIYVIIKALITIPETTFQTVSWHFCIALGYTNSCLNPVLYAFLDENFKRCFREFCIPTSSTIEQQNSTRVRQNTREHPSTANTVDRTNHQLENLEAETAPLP

Mus musculus = organism: Mus musculus; assay: Inhibitory potency evaluated against electrically evoked contractions of mouse vas deferens; format: functional, organism-based
Method in brief: as §1, with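 “mouse vas deferens (δ” for “guinea pig ileum (μ”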

[2] = biological target: Delta-type opioid receptor (Rattus norvegicus, UniProt P33533); assay: Inhibition of [3H]DTLET binding torat brain membrane Opioid receptor delta 1
Sequence of Delta-type opioid receptor (P33533 whole entry): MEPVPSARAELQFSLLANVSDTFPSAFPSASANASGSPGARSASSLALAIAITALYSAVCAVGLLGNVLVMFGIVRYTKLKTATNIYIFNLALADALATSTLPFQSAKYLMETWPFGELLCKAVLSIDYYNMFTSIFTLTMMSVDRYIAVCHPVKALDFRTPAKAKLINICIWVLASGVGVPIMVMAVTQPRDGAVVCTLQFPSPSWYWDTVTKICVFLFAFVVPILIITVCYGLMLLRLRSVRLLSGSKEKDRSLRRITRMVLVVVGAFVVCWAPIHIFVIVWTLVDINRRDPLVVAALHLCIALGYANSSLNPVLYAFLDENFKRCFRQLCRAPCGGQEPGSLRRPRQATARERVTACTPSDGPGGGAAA

| Structure (SMILES) | Ratio [1] | IC50 (Cavia porcellus) | Ki (Mu-type opioid receptor) | IC50 (Mus musculus) | Ki [2] |
| --- | --- | --- | --- | --- | --- |
| CC(C)C[C@H](NC(=O)[C@H](Cc1ccccc1)NC(=O)CNC(=O)[C@@H](COC(C)(C)C)NC(=O)[C@@H](N)Cc1ccc(O)cc1)C(=O)N[C@H](C(=O)O)[C@@H](C)O | 0.0006 | 1800 nM | 374 nM | 1.07 nM | 6.14 nM |
| CC(C)C[C@H](NC(=O)[C@H](Cc1ccccc1)NC(=O)CNC(=O)[C@@H](COC(C)(C)C)NC(=O)[C@@H](N)Cc1ccc(O)cc1)C(=O)N[C@H](C(=O)O)[C@@H](C)OC(C)(C)C | 0.00021 | 2790 nM | 475 nM | 0.6 nM | 4.68 nM |
| CC(C)C[C@H](NC(=O)[C@H](Cc1ccccc1)NC(=O)CNC(=O)[C@@H](CO)NC(=O)[C@@H](N)Cc1ccc(O)cc1)C(=O)N[C@H](C(=O)O)[C@@H](C)O | 0.001 | 406 nM | – | 0.4 nM | – |
| CC(C)C[C@H](NC(=O)[C@H](Cc1ccccc1)NC(=O)CNC(=O)[C@@H](NC(=O)[C@@H](N)Cc1ccc(O)cc1)[C@@H](C)O)C(=O)N[C@H](C(=O)O)[C@@H](C)OC(C)(C)C | 0.0037 | 204 nM | 64.6 nM | 0.75 nM | 3.1 nM |
| CC(C)C[C@H](NC(=O)[C@H](Cc1ccccc1)NC(=O)CNC(=O)[C@@H](NC(=O)[C@@H](N)Cc1ccc(O)cc1)[C@@H](C)O)C(=O)N[C@H](C(=O)O)[C@@H](C)O | 0.0003 | 460 nM | 23.3 nM | 0.15 nM | 1.35 nM |
| CSCC[C@H](NC(=O)[C@H](Cc1ccccc1)NC(=O)CNC(=O)CNC(=O)[C@@H](N)Cc1ccc(O)cc1)C(=O)O | – | 200 nM | – | 13 nM | – |
| CC(C)C[C@H](NC(=O)[C@H](Cc1ccccc1)NC(=O)CNC(=O)[C@@H](COCc1ccccc1)NC(=O)[C@@H](N)Cc1ccc(O)cc1)C(=O)N[C@H](C(=O)O)[C@@H](C)O | 0.0042 | 83.3 nM | 42.1 nM | 0.35 nM | 1.47 nM |
| CC(C)C[C@H](NC(=O)[C@H](Cc1ccccc1)NC(=O)CNC(=O)[C@@H](NC(=O)[C@@H](N)Cc1ccc(O)cc1)[C@@H](C)OC(C)(C)C)C(=O)N[C@H](C(=O)O)[C@@H](C)O | – | – | > 100000 nM | – | 13000 nM |
| CC(C)C[C@H](NC(=O)[C@H](Cc1ccccc1)NC(=O)CNC(=O)[C@@H](CO)NC(=O)[C@@H](N)Cc1ccc(O)cc1)C(=O)N[C@H](C(=O)O)[C@@H](C)OC(C)(C)C | 0.0041 | 202 nM | 185 nM | 0.84 nM | 6.35 nM |
| CC(C)C[C@H](NC(=O)[C@H](Cc1ccccc1)NC(=O)CNC(=O)[C@H](NC(=O)[C@@H](N)Cc1ccc(O)cc1)[C@@H](C)OC(C)(C)C)C(=O)N[C@H](C(=O)O)[C@@H](C)O | 0.1 | 11400 nM | 4500 nM | 1190 nM | 866 nM |
